In ChEMBL document CHEMBL4613315, “Design of First-in-Class Dual EZH2/HDAC Inhibitor: Biochemical Activity and Biological Evaluation in Cancer Cells” (ACS Med Chem Lett, 2020):
pIC50: −log10 of the molar value. Each block holds one molecule with its values, some of them ahead of it.

Tests used:
[1] = system: U-937; test: Cytotoxicity against human U937 cells assessed as reduction in cell viability at 25 uM in presence of vorinostat incubated for 72 hrs by CellTiter-Glo Luminescent cell viability assay relative to control; format: functional; details: U-937, 72 h
How it was run: (§1)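 Viability after 72 h of single-agent or combined treatment with the HDAC inhibitor (0.05–0.25 μM) and the EZH2 inhibitor. EZH2 inhibitor range: U937 5–25 μM; RH4 10–50 μM. Synergy was assessed by combination index and isobologram analysis.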

[2] = target: T1, Histone-lysine N-methyltransferase EZH2 (Homo sapiens, UniProt Q15910); test: Inhibition of human EZH2 using core histone as substrate incubated for 1 hr by fluorescence based assay
Target sequence in this assay (Q15910 whole entry): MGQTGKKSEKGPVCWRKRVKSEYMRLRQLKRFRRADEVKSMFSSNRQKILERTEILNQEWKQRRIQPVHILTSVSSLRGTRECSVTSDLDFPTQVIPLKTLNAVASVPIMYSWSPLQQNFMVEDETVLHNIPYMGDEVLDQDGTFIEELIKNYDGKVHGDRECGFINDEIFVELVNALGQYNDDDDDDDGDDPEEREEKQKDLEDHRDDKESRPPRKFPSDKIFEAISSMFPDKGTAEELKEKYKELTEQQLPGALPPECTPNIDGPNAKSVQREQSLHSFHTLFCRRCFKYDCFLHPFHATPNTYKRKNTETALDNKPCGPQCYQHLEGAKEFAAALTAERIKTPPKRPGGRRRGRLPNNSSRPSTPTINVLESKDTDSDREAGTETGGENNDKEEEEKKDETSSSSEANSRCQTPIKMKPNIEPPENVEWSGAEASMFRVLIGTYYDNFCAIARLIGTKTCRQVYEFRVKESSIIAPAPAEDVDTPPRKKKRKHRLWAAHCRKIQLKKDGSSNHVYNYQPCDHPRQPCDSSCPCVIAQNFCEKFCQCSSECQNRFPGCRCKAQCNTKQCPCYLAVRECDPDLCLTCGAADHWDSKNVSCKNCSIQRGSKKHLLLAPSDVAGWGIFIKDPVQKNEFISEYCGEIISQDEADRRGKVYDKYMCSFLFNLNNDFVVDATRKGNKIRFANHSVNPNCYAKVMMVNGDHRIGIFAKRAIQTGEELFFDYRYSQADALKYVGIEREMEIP

[3] = system: U-937; test: Cytotoxicity against human U937 cells assessed as combinational index measured at fraction affected value of 0.05 in presence of vorinostat at 1 uM incubated for 72 hrs by CellTiter-Glo Luminescent cell viability assay; format: functional
[4] = system: U-937; test: Cytotoxicity against human U937 cells assessed as combinational index measured at fraction affected value of […] in presence of vorinostat at 25 uM incubated for 72 hrs by CellTiter-Glo Luminescent cell viability assay; format: functional
[5] = Cytotoxicity against human RH4 cells assessed as combinational index measured at fraction affected value of 0.27 in presence of vorinostat at 10 uM incubated for 72 hrs by CellTiter-Glo Luminescent cell viability assay; format: functional; how it was run: as §1
[6] = Cytotoxicity against human RH4 cells assessed as combinational index measured at fraction affected value of 0.63 in presence of vorinostat at 50 uM incubated for 72 hrs by CellTiter-Glo Luminescent cell viability assay; format: functional; how it was run: as §1
[7] = target: T2, Histone deacetylase (Homo sapiens) (UniProt Q13547+O15379+Q9UBN7+Q92769+Q9UQL6+Q8WUI4+Q9BY41+Q96DB2+P56524+Q9UKV0+Q969S8); test: Inhibition of HDAC in human U937 cells assessed as Ac-H3 level at 50 uM in presence of vorinostat incubated for 120 hrs by Western blot analysis (reference value: 1); format: cell-based; details: U-937
How it was run: (§2)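 U937 leukemia cells given EZH2 inhibitor 50 μM together with HDAC inhibitor 0.5 μM; Western blot at 96 and 120 h for H3K27me3 or acetyl-H3, actin as loading control; densitometry normalized to loading control then to DMSO vehicle.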

[8] = target: T1, Histone-lysine N-methyltransferase EZH2; test: Inhibition of EZH2 in human RH4 cells assessed as H3K27me3 level at 50 uM incubated for 72 hrs by Western blot analysis; format: cell-based
Target sequence in this assay (Q15910 whole entry, looked up): as the sequence (Q15910 whole entry) above

[9] = target: T2, Histone deacetylase (Homo sapiens); test: Inhibition of HDAC in human U937 cells assessed as Ac-H3 level at 50 uM incubated for 96 hrs by Western blot analysis (reference value: 1); format: cell-based; details: U-937
[10] = target: T2, Histone deacetylase (Homo sapiens); test: Inhibition of HDAC in human U937 cells assessed as Ac-H3 level at 50 uM incubated for 120 hrs by Western blot analysis (reference value: 1); format: cell-based; details: U-937
[11] = target: T1, Histone-lysine N-methyltransferase EZH2; test: Inhibition of EZH2 in human U937 cells assessed as H3K27me3 level at 50 uM in presence of vorinostat incubated for 96 hrs by Western blot analysis (reference value: 1); format: cell-based; details: U-937; how it was run: as §2
Target sequence in this assay (Q15910 whole entry, looked up): as the sequence (Q15910 whole entry) above

[12] = target: Histone deacetylase 5 (Homo sapiens, UniProt Q9UQL6); test: Inhibition of human recombinant HDAC5 using AMC-K(TFA)GL as substrate by fluorescence based assay
Sequence of Histone deacetylase 5 (Q9UQL6 whole entry): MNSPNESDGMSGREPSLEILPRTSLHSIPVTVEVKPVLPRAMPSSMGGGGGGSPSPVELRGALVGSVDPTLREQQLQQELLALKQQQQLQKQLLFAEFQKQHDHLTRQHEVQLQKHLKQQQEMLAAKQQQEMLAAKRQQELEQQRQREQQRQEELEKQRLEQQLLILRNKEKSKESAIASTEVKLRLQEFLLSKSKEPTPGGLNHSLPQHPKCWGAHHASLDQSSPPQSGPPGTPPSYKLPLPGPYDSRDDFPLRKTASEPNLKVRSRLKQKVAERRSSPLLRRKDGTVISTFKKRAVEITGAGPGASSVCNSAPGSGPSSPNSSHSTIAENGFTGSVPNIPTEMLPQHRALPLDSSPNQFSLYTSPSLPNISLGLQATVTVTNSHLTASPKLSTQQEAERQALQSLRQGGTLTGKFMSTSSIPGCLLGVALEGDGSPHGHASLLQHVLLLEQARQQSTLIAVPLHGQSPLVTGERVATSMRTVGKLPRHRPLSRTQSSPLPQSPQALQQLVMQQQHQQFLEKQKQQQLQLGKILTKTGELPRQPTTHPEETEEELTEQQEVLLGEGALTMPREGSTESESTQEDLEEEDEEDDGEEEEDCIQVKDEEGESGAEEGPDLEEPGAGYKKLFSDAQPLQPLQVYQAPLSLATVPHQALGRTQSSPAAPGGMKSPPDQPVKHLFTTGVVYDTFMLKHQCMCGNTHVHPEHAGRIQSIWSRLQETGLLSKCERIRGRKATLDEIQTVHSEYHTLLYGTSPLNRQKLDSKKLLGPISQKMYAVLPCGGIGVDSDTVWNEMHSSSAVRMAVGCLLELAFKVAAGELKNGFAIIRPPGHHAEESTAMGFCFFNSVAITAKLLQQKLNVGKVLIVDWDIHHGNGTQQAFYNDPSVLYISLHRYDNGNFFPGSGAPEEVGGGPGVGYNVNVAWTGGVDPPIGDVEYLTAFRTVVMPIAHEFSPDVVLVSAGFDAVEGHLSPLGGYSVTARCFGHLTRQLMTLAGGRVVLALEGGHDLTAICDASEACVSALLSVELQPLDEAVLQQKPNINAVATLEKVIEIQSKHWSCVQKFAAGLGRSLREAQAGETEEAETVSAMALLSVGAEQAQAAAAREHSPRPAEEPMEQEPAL

[13] = Cytotoxicity against human RH4 cells assessed as reduction in cell viability incubated for 72 hrs by CellTiter-Glo Luminescent cell viability assay; format: functional, cell-based; details: Rh4, 72 h
How it was run: (§3)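 Antiproliferative IC50 after 72 h of treatment. Values are means of three independent experiments, each measured in triplicate, ± SD.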

[14] = system: SK-N-SH; test: Cytotoxicity against human SK-N-SH cells assessed as reduction in cell viability incubated for 72 hrs by CellTiter-Glo Luminescent cell viability assay; format: functional, cell-based; how it was run: as §3
[15] = system: U-937; test: Induction of apoptosis in human U937 cells assessed as early apoptotic cells at 25 uM incubated for 72 hrs by annexin V-FITC staining based flow cytometry (reference value: 3.4 %); format: functional
[16] = Cell cycle arrest in human RH4 cells assessed as G2/M accumulation at 14 uM incubated for 72 hrs by propidium iodide staining based flow cytometry (reference value: 18.9 %); format: functional
[17] = Cell cycle arrest in human RH4 cells assessed as G2/M accumulation at 28 uM incubated for 72 hrs by propidium iodide staining based flow cytometry (reference value: 18.9 %); format: functional
[18] = Induction of apoptosis in human RH4 cells assessed as late apoptotic cells at 14 uM incubated for 72 hrs by annexin V-FITC staining based flow cytometry (reference value: 2.1 %); format: functional
[19] = Induction of apoptosis in human RH4 cells assessed as early apoptotic cells at 28 uM incubated for 72 hrs by annexin V-FITC staining based flow cytometry (reference value: 10.8 %); format: functional
[20] = Induction of apoptosis in human RH4 cells assessed as late apoptotic cells at 28 uM incubated for 72 hrs by annexin V-FITC staining based flow cytometry (reference value: 2.1 %); format: functional
[21] = species: Homo sapiens; test: Cell cycle arrest in human RH4 cells assessed as increase in subG1 accumulation incubated for 72 hrs by propidium iodide staining based assay; format: functional
[22] = system: U-937; test: Induction of differentiation of human U937 cells assessed as increase in CD11b level at 25 uM incubated for 72 hrs by flow cytometry analysis; format: functional
How it was run: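 U937 cells were treated for 72 h at 10 and 25 μM, and surface CD11b expression was measured as a differentiation marker.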

[23] = system: U-937; test: Cell cycle arrest in human U937 cells assessed as subG1 accumulation at 10 uM incubated for 72 hrs by propidium iodide staining based flow cytometry (reference value: 4.9 %)

pIC50 [2]: 5.24 | fold change (FC) [7]: 0.8 | fold change (FC) [8]: 0.3 | fold change (FC) [9]: 1.4 | fold change (FC) [10]: 0.7 | fold change (FC) [11]: 1.1
Structure (SMILES): Cc1cc(C)c(CNC(=O)c2cc(C)n(-c3ccccc3)c2C)c(=O)[nH]1
inhibition at 25 µM [1]: 90% | CI [3]: 3.34 | CI [4]: 0.04 | CI [5]: 0.64 | CI [6]: 0.54

pIC50 [2]: 5.13 | pIC50 [12]: 4.78
Structure (SMILES): Cc1cc(C)c(CNC(=O)c2cc(C)n(-c3cccc(NC(=O)CCCCCCC(=O)NO)c3)c2C)c(=O)[nH]1
pIC50 [13]: 4.89 | pIC50 [14]: 4.60 | Activity [15]: 23.3% | Activity [16]: 16.1% | Activity [17]: 6.4% | Activity [18]: 3.2% | Activity [19]: 26.5% | Activity [20]: 4.4% | Activity [21]: Dose-dependent effect | fold change (FC) [22]: 2.7 | Activity [23]: 8.2%
